Results as given in ChEMBL document CHEMBL1765085, “Cytotoxic and apoptosis-inducing activities of triterpene acids from Poria cocos” (J Nat Prod, 2011).
The source made the active and inactive calls. The rule behind the calls is not given here.

Tests used:
HL-60 [1] = assay: Induction of mitochondrial signal transduction pathway-mediated apoptosis in human HL60 cells assessed as increase in Bax level at 30 uM after 8 to 24 hrs by Western blot analysis; conditions: TDE = time-dependent effect
HL-60 [2] = assay: Induction of apoptosis in human HL60 cells assessed as viable cells at 30 uM after 24 hrs by AnnexinV/propidium iodide staining (Rvb =85.6%); assay type: functional; conditions: HL-60, 24 h, read-out: Activity
A549 [3] = assay: Induction of mitochondrial signal transduction pathway-mediated apoptosis in human A549 cells assessed as increase in cleaved caspase-8 level at 30 uM after 24 to 48 hrs by Western blot analysis
HL-60 [4] = assay: Induction of apoptosis in human HL60 cells assessed as necrotic cells at 30 uM after 48 hrs by AnnexinV/propidium iodide staining (Rvb =2.3%); assay type: functional
HL-60 [5] = assay: Induction of apoptosis in human HL60 cells assessed as accumulation at Go/G1 phase at 30 uM after 48 hrs by flow cytometry (reference value: 51.4%); assay type: functional
Summary of the method: (§1)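 Cells seeded at 1 × 10^5 per sample for HL60 and 1.5 × 10^5 for A549, then exposed to 30 μM for 0, 24 or 48 h. After a PBS wash, DNA was stained with Nim-DAPI for 10 min at room temperature. Phase distribution was read by flow cytometry, with the sub-G1 (fragmented DNA) fraction taken as the apoptosis index. Values are means of three experiments.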

HL-60 [6] = assay: Induction of mitochondrial signal transduction pathway-mediated apoptosis in human HL60 cells assessed as increase in cleaved caspase-9 level at 30 uM after 8 hrs by Western blot analysis; assay type: functional, cell-based
Summary of the method: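 HL60 cells (1 × 10^6) pre-incubated 24 h, then exposed to 30 μM final for 8 h. Whole-cell lysates in extraction buffer, resolved on 15% SDS-PAGE, blotted to PVDF, probed overnight at 4 °C with anti-caspase-8 or anti-caspase-9 primary antibodies, β-actin as loading reference. Procaspase loss and cleaved caspase bands read.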

A549 [7] = assay: Induction of apoptosis in human A549 cells assessed as viable cells at 30 uM after 48 hrs by AnnexinV/propidium iodide staining (Rvb =91.2%); assay type: functional; conditions: A549, 48 h, read-out: Activity
[8] = Cytotoxicity in human CRL1579 cells assessed as cell viability after 48 hrs by MTT assay; assay type: functional, cell-based
Summary of the method: (§2)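 Growth conditions: RPMI 1640 for HL60, CRL1579, NIH:OVCAR-3, SK-BR-3, DU145 and PANC-1; D-MEM for A549; MEM for WI-38; all with 10% FBS and antibiotics, 37 °C, 5% CO2. Seeded at 3 × 10^3 cells/well (OVCAR-3 1 × 10^4), then treated 48 h with 10^-4 to 10^-6 M. MTT for 3 h, formazan dissolved in 0.04 M HCl/2-propanol, A570/630. IC50 (50% growth inhibition) from triplicates.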

HL-60 [9] = assay: Cell cycle arrest in human HL60 cells assessed as accumulation at S phase at 30 uM after 48 hrs by flow cytometry (reference value: 42.6%); assay type: functional
Summary of the method: as §1

A549 [10] = assay: Cell cycle arrest in human A549 cells assessed as accumulation at sub-G1 phase at 30 uM after 48 hrs by flow cytometry (reference value: 3.1%); assay type: functional
Summary of the method: as §1

A549 [11] = assay: Cell cycle arrest in human A549 cells assessed as accumulation at Go/G1 phase at 30 uM after 48 hrs by flow cytometry (reference value: 64.3%); assay type: functional
Summary of the method: as §1

A549 [12] = assay: Cell cycle arrest in human A549 cells assessed as accumulation at G2/M phase at 30 uM after 48 hrs by flow cytometry (reference value: 4.9%); assay type: functional
Summary of the method: as §1

[13] = Cytotoxicity in human AZ-521 cells assessed as cell viability after 48 hrs by MTT assay; assay type: functional, cell-based; conditions: AZ-521, 48 h
A549 [14] = assay: Induction of apoptosis in human A549 cells assessed as early apoptotic cells at 30 uM after 48 hrs by AnnexinV/propidium iodide staining (Rvb =4.3%); assay type: functional
A549 [15] = assay: Induction of apoptosis in human A549 cells assessed as necrotic cells at 30 uM after 24 hrs by AnnexinV/propidium iodide staining (Rvb =3.4%); assay type: functional
A549 [16] = assay: Induction of apoptosis in human A549 cells assessed as viable cells at 30 uM after 24 hrs by AnnexinV/propidium iodide staining (Rvb =91.2%); assay type: functional; conditions: A549, 24 h, read-out: Activity
HL-60 [17] = assay: Cytotoxicity in human HL60 cells assessed as cell viability after 48 hrs by MTT assay; assay type: functional, cell-based; conditions: HL-60, 48 h
Summary of the method: as §2

HL-60 [18] = assay: Cell cycle arrest in human HL60 cells assessed as accumulation at G2/M phase at 30 uM after 24 hrs by flow cytometry (reference value: 6.0%); assay type: functional
Summary of the method: as §1

HL-60 [19] = assay: Induction of apoptosis in human HL60 cells assessed as late apoptotic cells at 30 uM after 24 hrs by AnnexinV/propidium iodide staining (Rvb =3.3%); assay type: functional
HL-60 [20] = assay: Induction of mitochondrial signal transduction pathway-mediated apoptosis in human HL60 cells assessed as decrease in Bcl-2 level at 30 uM after 8 to 24 hrs by Western blot analysis; conditions: TDE = time-dependent effect
HL-60 [21] = assay: Induction of apoptosis in human HL60 cells assessed as viable cells at 30 uM after 48 hrs by AnnexinV/propidium iodide staining (Rvb =85.6%); assay type: functional; conditions: HL-60, 48 h, read-out: Activity
A549 [22] = assay: Induction of apoptosis in human A549 cells assessed as early apoptotic cells at 30 uM after 24 hrs by AnnexinV/propidium iodide staining (Rvb =4.3%); assay type: functional
HL-60 [23] = assay: Cell cycle arrest in human HL60 cells assessed as accumulation at G2/M phase at 30 uM after 48 hrs by flow cytometry (reference value: 6.0%); assay type: functional
Summary of the method: as §1

HL-60 [24] = assay: Induction of apoptosis in human HL60 cells assessed as necrotic cells at 30 uM after 24 hrs by AnnexinV/propidium iodide staining (Rvb =2.3%); assay type: functional
A549 [25] = assay: Cell cycle arrest in human A549 cells assessed as accumulation at S phase at 30 uM after 48 hrs by flow cytometry (reference value: 27.7%); assay type: functional
Summary of the method: as §1

HL-60 [26] = assay: Induction of apoptosis in human HL60 cells assessed as early apoptotic cells at 30 uM after 24 hrs by AnnexinV/propidium iodide staining (Rvb =7.6%)
A549 [27] = assay: Induction of mitochondrial signal transduction pathway-mediated apoptosis in human A549 cells assessed as increase in cleaved caspase-9 level at 30 uM after 24 to 48 hrs by Western blot analysis
A549 [28] = assay: Cytotoxicity in human A549 cells assessed as cell viability after 48 hrs by MTT assay; assay type: functional, cell-based; conditions: A549, 48 h
Summary of the method: as §2

For `C=C(CC[C@@H](CO)[C@H]1[C@H](O)C[C@@]2(C)C3=CC[C@@H](C(=C)C)[C@](C)(CCCO)C3=CC[C@]12C)C(C)C` [PORICOTRIOL A], the Activity (HL-60 [1]) was “tde”, the viability at 30 µM (HL-60 [2]) was 34.8% and the Activity (A549 [3]) was “inactive”. The Activity (HL-60 [4]) was 2.5%, the Activity (HL-60 [5]) was 58.6% and the Activity (HL-60 [6]) was “Active”. It also gave a viability at 30 µM (A549 [7]) of 49.3%, an IC50 [8] of 5.5 µM and an Activity (HL-60 [9]) of 30.5%. For the same compound, the Activity (A549 [10]) was 17.4%, the Activity (A549 [11]) was 73% and the Activity (A549 [12]) was 3.6%. For the same compound, the IC50 [13] was 1.4 µM, the Activity (A549 [14]) was 24.1% and the Activity (A549 [15]) was 4.3%. The viability at 30 µM (A549 [16]) was 89.2%, the IC50 (HL-60 [17]) was 1.9 µM and the Activity (HL-60 [18]) was 8.8%. For the same compound, the Activity (HL-60 [19]) was 14%, the Activity (HL-60 [20]) was “tde” and the viability at 30 µM (HL-60 [21]) was 14.7%. The Activity (A549 [22]) was 3.5%, the Activity (HL-60 [23]) was 10.9% and the Activity (HL-60 [24]) was 3.2%. For the same compound, the Activity (A549 [25]) was 6%, the Activity (HL-60 [26]) was 48.1% and the Activity (A549 [27]) was “inactive”. For the same compound, the IC50 (A549 [28]) was 4.2 µM.
